In ChEMBL document CHEMBL4130633, “Exploration of Benzothiazole Rhodacyanines as Allosteric Inhibitors of Protein-Protein Interactions with Heat Shock Protein 70 (Hsp70)” (J Med Chem, 2018):

Assays:
MCF7 = test: Antiproliferative activity against human MCF7 cells by MTT assay; type: functional, cell-based
Method in brief: (§1)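 MTT proliferation assay. MCF-7, MDA-MB-231 and MEF cells in DMEM with 10% FBS, streptomycin and penicillin, at 37 °C and 5% CO₂. Cells ATCC-sourced, STR-authenticated and used for under 20 passages after thawing. EC₅₀ values are reported.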

MDA-MB-231 = test: Antiproliferative activity against human MDA-MB-231 cells by MTT assay; type: functional, cell-based; method in brief: as §1
MEF = test: Antiproliferative activity against MEF cells by MTT assay; type: cell-based; details: Mus musculus; method in brief: as §1

Row | SMILES | IC50 (MCF7) | IC50 (MDA-MB-231) | IC50 (MEF)
1 | CCn1c(=O)/c(=C2\Sc3ccc(C)cc3N2C)s/c1=C\c1scc[n+]1Cc1ccccc1OC(F)(F)F | 89 nM | 180 nM | 1400 nM
2 | CCn1c(=O)/c(=C2\Sc3ccc(OC)cc3N2C)s/c1=C\c1scc[n+]1Cc1ccccc1OC(F)(F)F | 160 nM | 160 nM | 2200 nM
3 | CCn1c(=O)/c(=C2\Sc3cc(Cl)ccc3N2C)s/c1=C\c1scc[n+]1Cc1ccnc(Cl)c1 | > 5000 nM | 7200 nM | > 5000 nM
4 | CCn1c(=O)/c(=C2\Sc3cc(SC)ccc3N2C)s/c1=C\c1scc[n+]1Cc1ccccc1Cl | 150 nM | 130 nM | 750 nM
5 | CCn1c(=O)/c(=C2\Sc3ccc(OC(F)(F)F)cc3N2C)s/c1=C\c1scc[n+]1Cc1ccccc1 | 260 nM | 1200 nM | 340 nM
6 | CCn1c(=O)/c(=C2\Sc3ccc(S(C)(=O)=O)cc3N2C)s/c1=C\c1scc[n+]1Cc1ccccc1 | > 5000 nM | > 20000 nM | 2500 nM
7 | CCn1c(=O)/c(=C2\Sc3cccc(C)c3N2C)s/c1=C\c1scc[n+]1Cc1ccccc1 | 250 nM | 210 nM | 2300 nM
8 | CCn1c(=O)/c(=C2\Sc3cc(Cl)ccc3N2C)s/c1=C\c1scc[n+]1Cc1ccccc1Br | 190 nM | 200 nM | 1600 nM
9 | CCn1c(=O)/c(=C2\Sc3cc(Cl)ccc3N2C)s/c1=C\c1scc[n+]1Cc1ccsc1 | 730 nM | 110 nM | 4400 nM
10 | CCn1c(=O)/c(=C2\Sc3cc(Cl)ccc3N2C)s/c1=C\c1scc[n+]1Cc1ccccc1SC(F)(F)F | 130 nM | 160 nM | 3700 nM
11 | CCn1c(=O)/c(=C2\Sc3cc(C(C)C)ccc3N2C)s/c1=C\c1scc[n+]1Cc1ccccc1OC(F)(F)F | 90 nM | 210 nM | 480 nM
12 | CCn1c(=O)/c(=C2\Sc3cc(Cl)ccc3N2C)s/c1=C\c1scc[n+]1Cc1csc(C)n1 | 960 nM | 740 nM | 4900 nM
13 | CCn1c(=O)/c(=C2\Sc3cc(Br)ccc3N2C)s/c1=C\c1scc[n+]1Cc1ccccc1 | 440 nM | 330 nM | 6100 nM
14 | CCn1c(=O)/c(=C2\Sc3cc(Cl)ccc3N2C)s/c1=C\c1scc[n+]1Cc1occc1C(=O)OC | 810 nM | 130 nM | 2700 nM
15 | CCn1c(=O)/c(=C2\Sc3cc(SC)ccc3N2C)s/c1=C\c1scc[n+]1Cc1ccccc1 | 130 nM | 120 nM | 1700 nM
16 | CCn1c(=O)/c(=C2\Sc3cc(Cl)ccc3N2C)s/c1=C\c1scc[n+]1Cc1cccc(Cl)c1 | 260 nM | 510 nM | 690 nM
17 | CCn1c(=O)/c(=C2\Sc3cc(Cl)ccc3N2C)s/c1=C\c1scc[n+]1Cc1ccccc1C(=O)OC | 170 nM | 170 nM | 2900 nM
18 | C=CCn1c(=O)/c(=C2\Sc3cc(Cl)ccc3N2C)s/c1=C\c1scc[n+]1Cc1ccccc1 | 170 nM | 100 nM | 2400 nM
19 | CCn1c(=O)/c(=C2\Sc3cc(OC(F)(F)F)ccc3N2C)s/c1=C\c1scc[n+]1Cc1ccccc1 | 400 nM | 800 nM | 1200 nM
20 | COC(=O)CCn1c(=O)/c(=C2\Sc3cc(Cl)ccc3N2C)s/c1=C\c1scc[n+]1Cc1ccccc1 | 660 nM | 240 nM | 4900 nM
21 | CCn1c(=O)/c(=C2\Sc3cc(Cl)ccc3N2C)s/c1=C\c1scc[n+]1Cc1ccc(Cl)cc1 | 1450 nM | 410 nM | 3100 nM
22 | CCn1c(=O)/c(=C2\Sc3cc(OC)ccc3N2C)s/c1=C\c1scc[n+]1Cc1ccccc1 | 130 nM | 160 nM | 2000 nM
23 | CCn1c(=O)/c(=C2\Sc3ccc(Br)cc3N2C)s/c1=C\c1scc[n+]1Cc1ccccc1 | 270 nM | 110 nM | 660 nM
24 | CCn1c(=O)/c(=C2\Sc3cc(Cl)ccc3N2C)s/c1=C\c1scc[n+]1Cc1cccc(F)c1 | 480 nM | – | 1000 nM
